What all share (assay type): functional, cell-based
The test system of one test is SK-MEL-28. Description: Cytotoxicity against human SK-MEL-28 cells by SRB assay. In short, it runs like this: (§1)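 Compounds were run across a panel of 13 human tumor cell lines. Potency is expressed as IC50 in μg/mL.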
Another test relates to LNCaP. Description: Cytotoxicity against human LNCAP cells by SRB assay. The method, boiled down: as §1
Test [1] deals with HeLa. Description: Cytotoxicity against human aplidine-resistant HeLa cells by SRB assay. The method, boiled down:
as §1
(In general: The SRB assay estimates cell density from bound dye.)

The test system of the next test is HT-29. Description: Cytotoxicity against human HT-29 cells by SRB assay. The method, boiled down:
as §1

For test [2], the system named is LoVo. Description: Cytotoxicity against human doxorubicin-resistant LoVo cells by SRB assay. The method, boiled down: as §1
The nature of test [3]: Cytotoxicity against human ecteinascidin-743-resistant IGROV cells by SRB assay. In short, it runs like this:
as §1

Another test concerns PANC-1. Description: Cytotoxicity against human PANC1 cells by SRB assay. In short, it runs like this:
as §1

Test [4] relates to HeLa. Description: Cytotoxicity against human HeLa cells by SRB assay. In short, it runs like this: as §1
In another test the test system is SK-BR-3. Description: Cytotoxicity against human SKBR3 cells by SRB assay. The method, boiled down:
as §1

The nature of test [5]: Cytotoxicity against human IGROV cells by SRB assay. In short, it runs like this: as §1
Test [6] relates to LoVo. Description: Cytotoxicity against human LoVo cells by SRB assay. In short, it runs like this: as §1
In a further test the test system is A549. Description: Cytotoxicity against human A549 cells by SRB assay. In short, it runs like this:
as §1

The next test concerns DU-145. Description: Cytotoxicity against human DU145 cells by SRB assay. The method, boiled down:
as §1

≈ marks a conversion by molar mass, not a printed value. A value given as a limit tells only on which side of the number the result lay.

Usually IC50 stands for the concentration that inhibits the measured activity by half. In the case of `CC1=C(CC[C@H]2[C@]3(C)CCC(=O)C(C)(C)O[C@H]3CC[C@]2(C)O)[C@@]2(C)CCC(=O)C(C)(C)C2=C(O)C1=O` [SODWANONE A], the IC50 was 7.5 µg/mL (≈ 15 µM) with SK-MEL-28; 3.8 µg/mL (≈ 7.59 µM) with LNCaP; 2.9 µg/mL (≈ 5.79 µM) in the test on HeLa [1]; more than 10 µg/mL in the test on HT-29; 0.3 µg/mL (≈ 0.599 µM) with LoVo [2]; 0.068 µg/mL (≈ 0.136 µM) in test [3]. The IC50 is 0.7 µg/mL (≈ 1.4 µM) with PANC-1; 2.1 µg/mL (≈ 4.19 µM) in the test on HeLa [4]; more than 10 µg/mL in the test on SK-BR-3; 1.7 µg/mL (≈ 3.4 µM) in test [5]; 8.5 µg/mL (≈ 17 µM) with LoVo [6]; 3.5 µg/mL (≈ 6.99 µM) with A549. Moreover, half-maximal inhibition in the test with DU-145 (IC50) was put at 1.8 µg/mL (≈ 3.6 µM).

Take `CC1=C(CC[C@@H]2[C@@]3(CC[C@@H]4OC(C)(C)C(=O)CC[C@]42C)CO3)[C@@]2(C)CCC(=O)C(C)(C)C2=C(O)C1=O` [SODWANONE G]: the IC50 in the test with SK-MEL-28 is more than 10 µg/mL; with LNCaP, 4.3 µg/mL (≈ 8.62 µM); with HeLa [1], 4.2 µg/mL (≈ 8.42 µM); in the test with HT-29 it was more than 10 µg/mL; in the test on LoVo [2] it was 2.7 µg/mL (≈ 5.41 µM); in [3], 2.7 µg/mL (≈ 5.41 µM). Further, the IC50 in the test on PANC-1 is 3.1 µg/mL (≈ 6.22 µM); with HeLa [4], 5.4 µg/mL (≈ 10.8 µM); in the test with SK-BR-3, more than 10 µg/mL; in test [5] it was 5 µg/mL (≈ 10 µM); in the test with LoVo [6] it was more than 10 µg/mL; with A549, more than 10 µg/mL. In addition, the IC50 in the test on DU-145 was more than 10 µg/mL.

Consider `C[C@H]1CC[C@@H]2OC(C)(C)[C@@H](O)CC=C2[C@@]1(C)CC[C@H]1[C@]2(C)CCC(=O)C(C)(C)O[C@H]2CC[C@]1(C)O` [SODWANONE S], for which the IC50 in the test with SK-MEL-28 is 6.5 µg/mL (≈ 13.2 µM); with LNCaP, 5 µg/mL (≈ 10.2 µM); with HeLa [1], more than 10 µg/mL; in the test with HT-29, more than 10 µg/mL; with LoVo [2] it was 3.3 µg/mL (≈ 6.72 µM); in test [3] it was 4.7 µg/mL (≈ 9.58 µM). In addition, the IC50 was 4.1 µg/mL (≈ 8.35 µM) with PANC-1; more than 10 µg/mL in the test on HeLa [4]; 3.8 µg/mL (≈ 7.74 µM) in the test on SK-BR-3; more than 10 µg/mL in test [5]; 6.9 µg/mL (≈ 14.1 µM) in the test with LoVo [6]; more than 10 µg/mL in the test with A549. The IC50 in the test with DU-145 was more than 10 µg/mL.

The values above are taken from ChEMBL document CHEMBL1141790, “Sodwanone S, a triterpene from the marine sponge Axinella weltneri” (J Nat Prod, 2005).
